Test results: ChEMBL document CHEMBL4689842, “EUbOPEN Chemogenomics Library wave 1” (2021)
Several values for one entry are separate records, joined by “and”; a condition that tells them apart may be missing. Equal entries are not always repeated.

Test system: Fibroblast
Assay: Multiplex assay against human fibroblast
Type: toxicity, cell-based
In short: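 Per cents of healthy-nucleus cells form the tubulin, mitochondrial-mass and membrane-permeability phenotype values. Live cells were stained at seeding with Hoechst33342, BioTracker Green Microtubule Cytoskeleton Dye, MitoTracker Red and Annexin V Alexa Fluor 680. After compound addition they were imaged on a CQ1 microscope at 37°C and 5% CO2, and CellPathfinder machine-learning gating split them into Hoechst high-intensity objects or normal cells, normal cells into healthy, pyknosed or fragmented nuclei, and pyknosed cells into mitotic or apoptotic.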

[1] = 12 h, 1 µM, compound concentration 1 uM, replicate 1
[2] = 12 h, 1 µM, compound concentration 1 uM, replicate 2
[3] = 12 h, 10 µM, compound concentration 10 uM, replicate 1
[4] = 12 h, 10 µM, compound concentration 10 uM, replicate 2
[5] = 24 h, 1 µM, compound concentration 1 uM, replicate 1
[6] = 24 h, 1 µM, compound concentration 1 uM, replicate 2
[7] = 24 h, 10 µM, compound concentration 10 uM, replicate 1
[8] = 24 h, 10 µM, compound concentration 10 uM, replicate 2
[9] = 48 h, 1 µM, compound concentration 1 uM, replicate 1
[10] = 48 h, 1 µM, compound concentration 1 uM, replicate 2
[11] = 48 h, 10 µM, compound concentration 10 uM, replicate 1
[12] = 48 h, 10 µM, compound concentration 10 uM, replicate 2

Cc1c(-c2ccc(O)cc2)n(Cc2ccc(OCCN3CCCCCC3)cc2)c2ccc(O)cc12 [BAZEDOXIFENE]
Population Apoptotic (%) [1]: 69%
Population Fragmented Nuclei (%) [1]: 27%
Population Healthy Nuclei (%) [1]: 33%
Population Hoechst High Intensity Objects (%) [1]: 13%
Population Membrane Permeable-Phenotype (%) [1]: 16%
Population Mitochondria Different-Phenotype (%) [1]: 19%
Population Mitotic Cells (%) [1]: 30%
Population Normal (%) [1]: 86%
Population Pyknosed Nuclei (%) [1]: 39%
Population Tubulin-Different-Phenotype (%) [1]: 58%
Total Cell Count [1]: 106
Population Apoptotic (%) [2]: 0%
Population Fragmented Nuclei (%) [2]: 13%
Population Healthy Nuclei (%) [2]: 81%
Population Hoechst High Intensity Objects (%) [2]: 10%
Population Membrane Permeable-Phenotype (%) [2]: 5%
Population Mitochondria Different-Phenotype (%) [2]: 20%
Population Mitotic Cells (%) [2]: 100%
Population Normal (%) [2]: 89%
Population Pyknosed Nuclei (%) [2]: 4%
Population Tubulin-Different-Phenotype (%) [2]: 17%
Total Cell Count [2]: 48
Population Apoptotic (%) [3]: 72%
Population Fragmented Nuclei (%) [3]: 27%
Population Healthy Nuclei (%) [3]: 36%
Population Hoechst High Intensity Objects (%) [3]: 26%
Population Membrane Permeable-Phenotype (%) [3]: 12%
Population Mitochondria Different-Phenotype (%) [3]: 35%
Population Mitotic Cells (%) [3]: 27%
Population Normal (%) [3]: 73%
Population Pyknosed Nuclei (%) [3]: 36%
Population Tubulin-Different-Phenotype (%) [3]: 85%
Total Cell Count [3]: 149
Population Apoptotic (%) [4]: 60%
Population Fragmented Nuclei (%) [4]: 7%
Population Healthy Nuclei (%) [4]: 56%
Population Hoechst High Intensity Objects (%) [4]: 2%
Population Membrane Permeable-Phenotype (%) [4]: 26%
Population Mitochondria Different-Phenotype (%) [4]: 100%
Population Mitotic Cells (%) [4]: 40%
Population Normal (%) [4]: 97%
Population Tubulin-Different-Phenotype (%) [4]: 100%
Total Cell Count [4]: 42
Population Apoptotic (%) [5]: 80%
Population Fragmented Nuclei (%) [5]: 27%
Population Healthy Nuclei (%) [5]: 49%
Population Hoechst High Intensity Objects (%) [5]: 14%
Population Membrane Permeable-Phenotype (%) [5]: 22%
Population Mitochondria Different-Phenotype (%) [5]: 8%
Population Mitotic Cells (%) [5]: 19%
Population Normal (%) [5]: 85%
Population Pyknosed Nuclei (%) [5]: 23%
Population Tubulin-Different-Phenotype (%) [5]: 46%
Total Cell Count [5]: 106
Population Apoptotic (%) [6]: 11%
Population Fragmented Nuclei (%) [6]: 8%
Population Healthy Nuclei (%) [6]: 75%
Population Hoechst High Intensity Objects (%) [6]: 3%
Population Membrane Permeable-Phenotype (%) [6]: 2%
Population Mitochondria Different-Phenotype (%) [6]: 6%
Population Mitotic Cells (%) [6]: 88%
Population Normal (%) [6]: 96%
Population Pyknosed Nuclei (%) [6]: 15%
Population Tubulin-Different-Phenotype (%) [6]: 15%
Total Cell Count [6]: 60
Population Apoptotic (%) [7]: 62%
Population Fragmented Nuclei (%) [7]: 20%
Population Healthy Nuclei (%) [7]: 37%
Population Hoechst High Intensity Objects (%) [7]: 23%
Population Membrane Permeable-Phenotype (%) [7]: 12%
Population Mitochondria Different-Phenotype (%) [7]: 71%
Population Mitotic Cells (%) [7]: 37%
Population Normal (%) [7]: 76%
Population Pyknosed Nuclei (%) [7]: 41%
Population Tubulin-Different-Phenotype (%) [7]: 84%
Total Cell Count [7]: 134
Population Apoptotic (%) [8]: 68%
Population Fragmented Nuclei (%) [8]: 22%
Population Healthy Nuclei (%) [8]: 30%
Population Hoechst High Intensity Objects (%) [8]: 20%
Population Membrane Permeable-Phenotype (%) [8]: 75%
Population Mitochondria Different-Phenotype (%) [8]: 100%
Population Mitotic Cells (%) [8]: 31%
Population Normal (%) [8]: 80%
Population Pyknosed Nuclei (%) [8]: 47%
Population Tubulin-Different-Phenotype (%) [8]: 100%
Total Cell Count [8]: 50
Population Apoptotic (%) [9]: 50%
Population Fragmented Nuclei (%) [9]: 42%
Population Healthy Nuclei (%) [9]: 51%
Population Hoechst High Intensity Objects (%) [9]: 14%
Population Membrane Permeable-Phenotype (%) [9]: 26%
Population Mitochondria Different-Phenotype (%) [9]: 4%
Population Mitotic Cells (%) [9]: 50%
Population Normal (%) [9]: 85%
Population Pyknosed Nuclei (%) [9]: 6%
Population Tubulin-Different-Phenotype (%) [9]: 44%
Total Cell Count [9]: 115
Population Apoptotic (%) [10]: 75%
Population Fragmented Nuclei (%) [10]: 27%
Population Healthy Nuclei (%) [10]: 68%
Population Hoechst High Intensity Objects (%) [10]: 16%
Population Membrane Permeable-Phenotype (%) [10]: 15%
Population Mitochondria Different-Phenotype (%) [10]: 1%
Population Mitotic Cells (%) [10]: 25%
Population Normal (%) [10]: 83%
Population Pyknosed Nuclei (%) [10]: 3%
Population Tubulin-Different-Phenotype (%) [10]: 46%
Total Cell Count [10]: 123
Population Apoptotic (%) [11]: 85%
Population Fragmented Nuclei (%) [11]: 39%
Population Healthy Nuclei (%) [11]: 29%
Population Hoechst High Intensity Objects (%) [11]: 18%
Population Membrane Permeable-Phenotype (%) [11]: 33%
Population Mitochondria Different-Phenotype (%) [11]: 55%
Population Mitotic Cells (%) [11]: 14%
Population Normal (%) [11]: 81%
Population Pyknosed Nuclei (%) [11]: 30%
Population Tubulin-Different-Phenotype (%) [11]: 81%
Total Cell Count [11]: 112
Population Apoptotic (%) [12]: 83%
Population Fragmented Nuclei (%) [12]: 42%
Population Healthy Nuclei (%) [12]: 37%
Population Hoechst High Intensity Objects (%) [12]: 35%
Population Membrane Permeable-Phenotype (%) [12]: 21%
Population Mitochondria Different-Phenotype (%) [12]: 47%
Population Mitotic Cells (%) [12]: 16%
Population Normal (%) [12]: 64%
Population Pyknosed Nuclei (%) [12]: 19%
Population Tubulin-Different-Phenotype (%) [12]: 65%
Total Cell Count [12]: 95

CN(C)c1ncnc(-c2ccc3nc(Nc4cc(CN5CCN(C(=O)CC(F)(F)F)CC5)ccn4)[nH]c3c2)c1Cl [BAY-440]
Population Apoptotic (%) [3]: 72% and 67%
Population Fragmented Nuclei (%) [3]: 31% and 20%
Population Healthy Nuclei (%) [3]: 51% and 62%
Population Hoechst High Intensity Objects (%) [3]: 10% and 13%
Population Membrane Permeable-Phenotype (%) [3]: 29% and 17%
Population Mitochondria Different-Phenotype (%) [3]: 6% and 3%
Population Mitotic Cells (%) [3]: 27% and 32%
Population Normal (%) [3]: 89% and 86%
Population Pyknosed Nuclei (%) [3]: 17%
Total Cell Count [3]: 282 and 187
Population Apoptotic (%) [4]: 83% and 50%
Population Fragmented Nuclei (%) [4]: 48% and 40%
Population Healthy Nuclei (%) [4]: 41% and 50%
Population Hoechst High Intensity Objects (%) [4]: 24% and 35%
Population Membrane Permeable-Phenotype (%) [4]: 25% and 18%
Population Mitochondria Different-Phenotype (%) [4]: 33% and 18%
Population Normal (%) [4]: 75% and 64%
Population Pyknosed Nuclei (%) [4]: 10% and 9%
Population Tubulin-Different-Phenotype (%) [4]: 50% and 86%
Total Cell Count [4]: 77 and 68
Population Apoptotic (%) [7]: 58% and 50%
Population Fragmented Nuclei (%) [7]: 31% and 22%
Population Healthy Nuclei (%) [7]: 55% and 67%
Population Hoechst High Intensity Objects (%) [7]: 14% and 11%
Population Membrane Permeable-Phenotype (%) [7]: 18% and 10%
Population Mitochondria Different-Phenotype (%) [7]: 7% and 0%
Population Mitotic Cells (%) [7]: 41% and 50%
Population Normal (%) [7]: 85% and 88%
Population Pyknosed Nuclei (%) [7]: 12% and 10%
Total Cell Count [7]: 290 and 193
Population Apoptotic (%) [8]: 75% and 37%
Population Fragmented Nuclei (%) [8]: 52% and 48%
Population Healthy Nuclei (%) [8]: 39% and 32%
Population Hoechst High Intensity Objects (%) [8]: 37% and 36%
Population Membrane Permeable-Phenotype (%) [8]: 22% and 14%
Population Mitotic Cells (%) [8]: 25% and 62%
Population Normal (%) [8]: 62% and 63%
Population Pyknosed Nuclei (%) [8]: 8% and 18%
Total Cell Count [8]: 74 and 68
